Key:
[1] = system: HepG2 cells; assay: MTT cytotoxicity assay, HepG2; assay type: cell-based; conditions: Homo sapiens, HepG2, 24 h, read-out: IC50 HePG2
In short: (§1)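 Cells (ATCC via VACSERA) grown in RPMI-1640 with 10% FBS, penicillin 100 units/mL and streptomycin 100 μg/mL, 37 °C, 5% CO2. Seeded at 1.0 × 10^4 cells/well and held 48 h, then exposed to a range of test compound concentrations for 24 h. MTT (5 mg/mL solution) added for 4 h, formazan dissolved in DMSO, absorbance 570 nm. Run in triplicate; IC50 calculated. 5-FU reference.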

[2] = system: MCF-7 cells; assay: MTT cytotoxicity assay, MCF-7; assay type: cell-based; conditions: Homo sapiens, MCF7, 24 h, read-out: IC50 MCF-7
In short: as §1

[3] = system: PC3 cells; assay: MTT cytotoxicity assay, PC3; assay type: cell-based; conditions: Homo sapiens, PC-3, 24 h, read-out: IC50 PC3
In short: as §1

[4] = system: HCT-116 cells; assay: MTT cytotoxicity assay, HCT-116; assay type: cell-based; conditions: Homo sapiens, HCT-116, 24 h, read-out: IC50 HCT-116
In short: as §1

[5] = molecular target: Pim-1 kinase (Homo sapiens, UniProt P11309); assay: Pim-1 kinase inhibition, luminescent ADP-Glo kinase assay; assay type: biochemical
Pim-1 kinase, sequence (P11309 whole entry): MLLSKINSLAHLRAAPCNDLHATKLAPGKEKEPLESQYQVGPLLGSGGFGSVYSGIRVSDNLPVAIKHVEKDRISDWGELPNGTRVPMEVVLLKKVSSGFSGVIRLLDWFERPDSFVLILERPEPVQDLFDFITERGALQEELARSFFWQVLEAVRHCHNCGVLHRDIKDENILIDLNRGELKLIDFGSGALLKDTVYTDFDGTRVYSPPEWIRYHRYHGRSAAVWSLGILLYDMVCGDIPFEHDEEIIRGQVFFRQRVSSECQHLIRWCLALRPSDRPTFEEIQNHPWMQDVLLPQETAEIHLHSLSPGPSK

| SMILES | IC50 [1] [µM] | IC50 [2] [µM] | IC50 [3] [µM] | IC50 [4] [µM] | IC50 [5] [µM] | fold less potent than quercetagetin (Pim-1 inhibition) [5] | times more potent than A (Pim-1 inhibition) [5] [times] |
| --- | --- | --- | --- | --- | --- | --- | --- |
| N#Cc1c(-c2cc3ccccc3nc2Cl)cc(-c2ccccc2)[nH]c1=O [3a, 4-(2-Chloroquinolin-3-yl)-2-oxo-6-phenyl-1,2-dihydropyridine-3-carbonitrile] | 11.6 ± 0.57 | 60 ± 2.93 | 26.9 ± 1.28 | 49.9 ± 2.36 | 0.9 ± 0.04 | – | – |
| N#Cc1c(-c2cc3ccccc3nc2Cl)cc(-c2cccc(N)c2)[nH]c1=O [3b, 6-(3-Aminophenyl)-4-(2-chloroquinolin-3-yl)-2-oxo-1,2-dihydropyridine-3-carbonitrile] | 12.4 ± 0.59 | 42.4 ± 2.13 | 18.4 ± 0.89 | 30.9 ± 1.52 | 0.85 ± 0.04 | – | – |
| COc1ccc(-c2cc(-c3cc4ccccc4nc3Cl)c(C#N)c(=O)[nH]2)cc1 [3c, 4-(2-Chloroquinolin-3-yl)-6-(4-methoxyphenyl)-2-oxo-1,2-dihydropyridine-3-carbonitrile] | 14.1 ± 0.68 | 25.4 ± 1.2 | 25.8 ± 1.3 | 18.3 ± 0.89 | 0.79 ± 0.04 | – | – |
| N#Cc1c(-c2cc3ccccc3nc2Cl)cc(-c2ccc(Br)cc2)[nH]c1=O [3d, 6-(4-Bromophenyl)-4-(2-chloroquinolin-3-yl)-2-oxo-1,2-dihydropyridine-3-carbonitrile] | 16.2 ± 0.77 | 19.9 ± 0.96 | 20.5 ± 0.97 | 20 ± 0.99 | 0.72 ± 0.03 | – | – |
| N#Cc1c(-c2cc3ccccc3nc2Cl)cc(-c2ccc(Cl)cc2Cl)[nH]c1=O [3e, 4-(2-Chloroquinolin-3-yl)-6-(2,4-dichlorophenyl)-2-oxo-1,2-dihydropyridine-3-carbonitrile] | 11.6 ± 0.57 | 45.9 ± 2.18 | 25.9 ± 1.25 | 50.7 ± 2.5 | 2.31 ± 0.11 | – | – |
| N#Cc1c(-c2cc3ccccc3nc2Cl)cc(-c2ccccc2)nc1Cl [4a, 2-Chloro-4-(2-chloroquinolin-3-yl)-6-phenylnicotinonitrile] | 10 ± 0.49 | 75.7 ± 3.74 | 35.3 ± 1.67 | 50 ± 2.44 | 1.24 ± 0.06 | about 2 fold | – |
| N#Cc1c(-c2cc3ccccc3nc2Cl)cc(-c2cccc(N)c2)nc1Cl [4b, 6-(3-Aminophenyl)-2-chloro-4-(2-chloroquinolin-3-yl) nicotinonitrile] | 12 ± 0.59 | 19.2 ± 0.94 | 15 ± 0.74 | 20.2 ± 0.96 | 0.63 ± 0.03 | – | – |
| COc1ccc(-c2cc(-c3cc4ccccc4nc3Cl)c(C#N)c(Cl)n2)cc1 [4c, 2-Chloro-4-(2-chloroquinolin-3-yl)-6-(4-methoxyphenyl) nicotinonitrile] | 8.02 ± 0.38 | 15.7 ± 0.78 | 13.6 ± 0.67 | 7.15 ± 0.35 | 0.61 ± 0.03 | – | – |
| N#Cc1c(-c2cc3ccccc3nc2Cl)cc(-c2ccc(Br)cc2)nc1Cl [4d, 6-(4-Bromophenyl)-2-chloro-4-(2-chloroquinolin-3-yl) nicotinonitrile] | 6.95 ± 0.34 | 8.5 ± 0.42 | 14.1 ± 0.7 | 8.35 ± 0.42 | 0.46 ± 0.02 | – | 2 |
| N#Cc1c(-c2cc3ccccc3nc2Cl)cc(-c2ccc(Cl)cc2Cl)nc1Cl [4e, 2-Chloro-4-(2-chloroquinolin-3-yl)-6-(2,4-dichlorophenyl) nicotinonitrile] | 11.5 ± 0.56 | 55.5 ± 2.71 | 35.1 ± 1.73 | 65.1 ± 3.08 | 1.42 ± 0.07 | ~2.5 fold | – |
| O=c1[nH]cc(F)c(=O)[nH]1 [5-FU, 5-fluorouracil, reference compound] | 9.42 ± 0.46 | 7.75 ± 0.37 | 10.3 ± 0.5 | 8.01 ± 0.39 | – | – | – |

— article PMC10249106 (ACS Omega, 2023)
